Measurements as given in ChEMBL document CHEMBL1221325, “Synthesis and ribonuclease A inhibition activity of resorcinol and phloroglucinol derivatives of catechin and epicatechin: Importance of hydroxyl groups” (Bioorg Med Chem, 2010).
The source made the active and inactive calls. No cut-off for these calls is given here.

How the values were obtained:
[1] = target: Ribonuclease pancreatic (Bos taurus) (UniProt P61823); experiment: Binding affinity to RNase A by fluorescence quenching
[2] = target: Ribonuclease pancreatic (Bos taurus) (UniProt P61823); experiment: Inhibition of RNase A-mediated degradation of yeast tRNA assessed as residual tRNA band by agarose gel electrophoresis relative to control
Gallus gallus = species: Gallus gallus; experiment: Antiangiogenic activity against angiogenin-induced angiogenesis in chicken eggs at 150 uM for 10 days measured after 48 hrs by CAM assay; assay type: functional; details: Egg
Outline: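 Chick embryo chorioallantoic membrane exposed through a small hole drilled in the shell on day 2. 10 µl aliquots of angiogenin, alone or mixed with compound, dried on transparent discs, which were inverted onto the CAM on day 10. Response read after 48 h as density of blood vessel formation against a control set.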

Chain of Ribonuclease pancreatic (Bos taurus) (P61823 whole entry, looked up): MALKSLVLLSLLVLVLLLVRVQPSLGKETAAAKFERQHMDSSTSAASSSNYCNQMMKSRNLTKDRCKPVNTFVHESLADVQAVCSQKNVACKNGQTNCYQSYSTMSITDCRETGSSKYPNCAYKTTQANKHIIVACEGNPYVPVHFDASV

Row | SMILES | Kb [1] [×10⁴ /M] | Ratio [2] | Activity (Gallus gallus)
1 | Oc1cc(O)c([C@@H]2c3c(O)cc(O)cc3O[C@H](c3ccc(O)c(O)c3)[C@@H]2O)c(O)c1 | 3.14 | 0.699 | –
2 | Oc1cc(O)c2c(c1)O[C@H](c1ccc(O)c(O)c1)[C@H](O)C2 | – | 0.295 | –
3 | Oc1ccc([C@@H]2c3c(O)cc(O)cc3O[C@H](c3ccc(O)c(O)c3)[C@H]2O)c(O)c1 | 1.37 | 0.612 | –
4 | Oc1cc(O)c2c(c1)OC(c1ccc(O)c(O)c1)C(O)C2 (stereo not drawn) | – | 0.331 | –
5 | Oc1cc(O)c([C@H]2c3c(O)cc(O)cc3O[C@H](c3ccc(O)c(O)c3)[C@@H]2O)c(O)c1 | 6.76 | 0.704 | Active
6 | Oc1ccc([C@H]2c3c(O)cc(O)cc3O[C@H](c3ccc(O)c(O)c3)[C@@H]2O)c(O)c1 | 2.42 | 0.659 | Active
7 | Nc1ccn([C@@H]2O[C@H](CO)[C@@H](OP(=O)(O)O)[C@H]2O)c(=O)n1 | – | 0.71 | –
